Two molecules from publication PMC3902942 (Nucleic Acids Research, 2013) can be followed below.

The subject of experiment [1] is PU.1-λB complex (PU.1 ETS domain on immobilized λB site hairpin). Put plainly: Biosensor-SPR PU.1-DNA complex inhibition. Format: binding, murine. Put shortly:
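Murine PU.1 ETS domain (residues 167–272), expressed in E. coli, on a Biacore T200 biosensor. 5′-Biotinylated λB-site hairpin DNA immobilised on CM4 chips. Protein injected at constant 100 nM to saturate DNA sites, with graded compound concentrations added to the protein solution. Loss of protein signal plotted against compound concentration. Transition midpoint taken as IC50.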

The target of experiment [2] is λB site DNA hairpin duplex. Briefly: Biosensor-SPR direct binding of compounds to immobilized λB site DNA hairpin. As to conditions: read-out: KD for the λB site.

The Kd is the constant that tells how readily two partners part at equilibrium. With `N=C(N)c1ccc(-c2ccc(-c3ccc(C(=N)N)cc3)o2)cc1` [DB75, furamidine], the “Inhibition of PU.1 binding (in words)” value in experiment [1] was “does not inhibit PU.1 binding”. The Kd in experiment [2] was 530 nM.

The IC50 is the midpoint of a concentration-inhibition curve. As to `N=C(N)c1ccc(-c2ccc(-c3ccc(C(=N)N)cc3)[se]2)cc1` [DB1213], the IC50 in experiment [1] (read-out: IC50 of PU.1 binding inhibition) is about 1500 nM.
